Test results taken from ChEMBL document CHEMBL1132260, “Antitumor agents. 194. Synthesis and biological evaluations of 4-beta-mono-, -di-, and -trisubstituted aniline-4'-O-demethyl-podophyllotoxin and related compounds with improved pharmacological profiles” (J Med Chem, 1999).

Columns and labels:
[1] = The compound was tested for cytotoxic activity against KB cell line by clonogenic cell survival assay.; format: cell-based; details: human, KB cells; read-out: LD50 (the source's name)
Procedure, shortened: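 KB cells were exposed to a range of concentrations for 3 h, then replated. Colony formation and plating efficiency were counted. LD50 (50% fall in plating efficiency vs untreated control) was read graphically. There were three independent experiments.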

HCT-8 = assay: The compound was tested for tumor cell growth inhibitory activity against human ileocecal carcinoma (HCT-8) cell line; format: functional; details: HCT-8, read-out: ED50
Procedure, shortened: (§1)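 For the SRB growth assay, cells were grown in RPMI-1640 with 10% FBS and kanamycin at 37 °C under 5% CO2. Drug exposure was 3 days, with DMSO ≤2% final. Absorbance was read at 562 nm. ED50 (50% absorbance reduction vs untreated) was interpolated from dose–response data. Tests were run in triplicate.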

KB [2] = assay: Cellular protein-DNA complex breaking activity against KB cells labeled with tritiated thymidine.; format: functional, Homo sapiens
Procedure, shortened: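 KB cells were labelled overnight with tritiated thymidine, chased 2 h, then exposed in triplicate to test agent for 1 h. Protein–DNA complexes were read as potassium-SDS precipitable radioactivity and expressed as fold over untreated control.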

MCF7 = assay: The compound was tested for tumor cell growth inhibitory activity against human breast cancer (MCF-7) cell line.; format: functional; details: MCF7, read-out: ED50; procedure, shortened: as §1
CAKI-1 = assay: The compound was tested for tumor cell growth inhibitory activity against human renal cancer(CAKI-1) cell line; format: functional; details: CAKI-1, read-out: ED50; procedure, shortened: as §1
[3] = target: T1, DNA topoisomerase II (Homo sapiens) (UniProt P11388+Q02880); assay: The compound was tested for inhibitory activity against human DNA topoisomerase-2.; format: protein assay
Procedure, shortened: (§2)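 Human topoisomerase II (p170 isoform, 0.25 U) was assayed by P4 DNA unknotting. The buffer was 50 mM Tris-HCl pH 7.5, 100 mM KCl, 10 mM MgCl2, 0.5 mM DTT, 0.5 mM EDTA and 1 mM ATP, with BSA. Reactions ran 1 h at 37 °C, were stopped with SDS-sucrose, then run on 0.7% agarose and stained with ethidium bromide. Inhibition was scored by eye. IC100 is the concentration giving complete inhibition.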

A549 = assay: The compound was tested for tumor cell growth inhibitory activity against human lung carcinoma (A549) cell line.; format: functional; details: A549, read-out: ED50; procedure, shortened: as §1
KB [4] = assay: The compound was tested for tumor cell growth inhibitory activity against human KB-7d cell line resistant to etoposide; format: functional; details: read-out: ED50 (the source's name); procedure, shortened: as §1
KB [5] = assay: The compound was tested for tumor cell growth inhibitory activity against human KB-vin20c cell line resistant to vincristine; format: functional; details: read-out: ED50 (the source's name); procedure, shortened: as §1
[6] = target: T1, DNA topoisomerase II (Homo sapiens); assay: The compound was tested for inhibitory activity against human DNA topoisomerase II; format: protein assay; procedure, shortened: as §2
KB [7] = assay: The compound was tested for tumor cell growth inhibitory activity against human etoposide (KB-7d) cell line.; format: functional; details: read-out: ED50 (the source's name); procedure, shortened: as §1
Mus musculus [8] = assay: The compound was tested for antitumor activity against (P388/0) Leukemia cells in mice. with a dosage of 27.0 mg/Kg/dose. activity is expressed as net log change in tumor burden.; format: functional, Leukemia cell
Procedure, shortened: (§3)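 The P388/0 leukaemia was implanted ip in female CD2F1 mice. Treatment was iv on a Q4D×3 schedule, injected at 0.1 cm³/10 g body weight. Agents were given in saline or in 10% DMSO/35% PEG 300/5% Tween 80/50% D5W, against a saline control. Median day of death, %ILS and net log change in tumour burden (at end of treatment) were recorded. The work was done at a contract lab.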

Mus musculus [9] = assay: The compound was tested for antitumor activity against (P388/0) Leukemia cells in mice. with a dosage of 27.0 mg/kg/dose. activity is expressed as %ILS.; format: functional; details: Leukemia cell; procedure, shortened: as §3
Mus musculus [10] = assay: The compound was tested for antitumor activity against (P388/0) Leukemia cells in mice. with a dosage of 27.0 mg/Kg/dose. activity is expressed as median day of death.; format: functional, Leukemia cell; procedure, shortened: as §3
Mus musculus [11] = assay: The compound was tested for antitumor activity against Subcutaneous Mammary Tumor MCF-7 cells. with a dosage of 40.0 mg/Kg/dose. activity is expressed as days to tumor doubling.; format: functional, MCF7
Procedure, shortened: (§4)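 MCF-7 human mammary tumour cells were implanted sc in female athymic nude mice. Dosing was iv on a Q4D×3 schedule at 0.1 cm³/10 g body weight, using saline or a DMSO/PEG 300/Tween 80/D5W vehicle, with a saline control. The endpoint was days to tumour doubling.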

Mus musculus [12] = assay: The compound was tested for antitumor activity against (P388/0) Leukemia cells in mice. with a dosage of 10.0 mg/Kg/dose. activity is expressed as median day of death.; format: functional, Leukemia cell; procedure, shortened: as §3
Mus musculus [13] = assay: The compound was tested for antitumor activity against (P388/0) Leukemia cells in mice. with a dosage of 40.0 mg/Kg/dose. activity is expressed as net log change in tumor burden.; format: functional, Leukemia cell; procedure, shortened: as §3
Mus musculus [14] = assay: The compound was tested for antitumor activity against (P388/0) Leukemia cells in mice. with a dosage of 40.0 mg/Kg/dose; format: functional, Leukemia cell; procedure, shortened: as §3
Mus musculus [15] = assay: The compound was tested for antitumor activity against Subcutaneous Mammary Tumor MCF-7 cells. with a dosage of 27.0 mg/Kg/dose. activity is expressed as days to tumor doubling.; format: functional, MCF7; procedure, shortened: as §4
Mus musculus [16] = assay: The compound was tested for antitumor activity against (P388/0) Leukemia cells in mice. with a dosage of 10.0 mg/Kg/dose. activity is expressed as net log change in tumor burden.; format: functional, Leukemia cell; procedure, shortened: as §3
Mus musculus [17] = assay: The compound was tested for antitumor activity against (P388/0) Leukemia cells in mice. with a dosage of 10.0 mg/Kg/dose. activity is expressed as %ILS.; format: functional; details: Leukemia cell; procedure, shortened: as §3
Mus musculus [18] = assay: The compound was tested for antitumor activity against (P388/0) Leukemia cells in mice. with a dosage of 40.0 mg/Kg/dose. activity is expressed as %ILS.; format: functional; details: Leukemia cell; procedure, shortened: as §3

Row | SMILES | CC50 [1] | EC50 (HCT-8) | Complex formation (KB [2]) | EC50 (MCF7) | EC50 (CAKI-1) | IC100 [3] | EC50 (A549) | EC50 (KB [4]) | EC50 (KB [5]) | IC100 [6] | EC50 (KB [7]) | other results
1 | COc1cc([C@@H]2c3cc4c(cc3[C@@H](Nc3ccc([N+](=O)[O-])cc3)[C@H]3COC(=O)[C@H]23)OCO4)cc(OC)c1O | 1 µM | 8.5 µM | 122% | 28.5 µM | 1.5 µM | 10 µM | – | – | – | – | – | –
2 | COc1cc([C@@H]2c3cc4c(cc3[C@@H](Nc3ccc(-c5nc6ccccc6[nH]5)cc3)[C@H]3COC(=O)[C@H]23)OCO4)cc(OC)c1O | 0.2 µM | 0.63 µM | 128% | 0.85 µM | 0.35 µM | – | 0.23 µM | 450 µM | 1.4 µM | 10 µM | – | –
3 | COc1cc([C@@H]2c3cc4c(cc3[C@@H](Nc3ccc(NC(=O)C56CCC(C)(C(=O)O5)C6(C)C)cc3)[C@H]3COC(=O)[C@H]23)OCO4)cc(OC)c1O (stereo partly drawn) | – | 20 µM | 88% | > 5 µM | > 1.25 µM | 10 µM | 2.2 µM | – | – | – | 5600 µM | –
4 | COc1cc([C@@H]2c3cc4c(cc3[C@H](Nc3cc([N+](=O)[O-])cc([N+](=O)[O-])c3)[C@H]3COC(=O)[C@H]23)OCO4)cc(OC)c1O | – | > 5 µM | 8% | 2.5 µM | > 10 µM | > 100 µM | > 5 µM | – | – | – | 7600 µM | –
5 | COc1cc([N+](=O)[O-])ccc1N[C@@H]1c2cc3c(cc2[C@@H](c2cc(OC)c(O)c(OC)c2)[C@H]2C(=O)OC[C@@H]21)OCO3 | > 20 µM | > 10 µM | 83% | 5 µM | 1.1 µM | > 100 µM | 0.63 µM | – | – | – | 4000 µM | –
6 | COc1cc(N[C@@H]2c3cc4c(cc3[C@@H](c3cc(OC)c(O)c(OC)c3)[C@H]3C(=O)OC[C@@H]32)OCO4)c(C)cc1[N+](=O)[O-] | – | > 50 µM | 3.5% | – | > 50 µM | – | > 50 µM | – | – | > 100 µM | – | –
7 | COc1cc([C@@H]2c3cc4c(cc3[C@@H](O[C@@H]3O[C@@H]5CO[C@@H](C)O[C@H]5[C@H](O)[C@H]3O)[C@H]3COC(=O)[C@H]23)OCO4)cc(OC)c1O [ETOPOSIDE] | 20 µM | > 5 µM | 100% | > 5 µM | 2.2 µM | – | 1.95 µM | 23.8 µM | 30.6 µM | – | – | Net log change in tumor burden (Mus musculus [8]): -3.4; ILS at 27 mg/kg/day (Mus musculus [9]): 130%; Day of death (Mus musculus [10]): 23; Days to tumor doubling (Mus musculus [11]): >24.1; Day of death (Mus musculus [12]): 19; Net log change in tumor burden (Mus musculus [13]): -5.5; Day of death (Mus musculus [14]): 26; Days to tumor doubling (Mus musculus [15]): 18.5; Net log change in tumor burden (Mus musculus [16]): -0.7; ILS at 10 mg/kg/day (Mus musculus [17]): 90%; ILS at 40 mg/kg/day (Mus musculus [18]): 160%
8 | COc1cc([C@@H]2c3cc4c(cc3[C@@H](Nc3nc5ccccc5[nH]3)[C@H]3COC(=O)[C@H]23)OCO4)cc(OC)c1O | – | 3.3 µM | 58% | – | 17.5 µM | – | 3.5 µM | 0.9 µM | 1000 µM | 100 µM | – | –
9 | COc1ccc(N[C@@H]2c3cc4c(cc3[C@@H](c3cc(OC)c(O)c(OC)c3)[C@H]3C(=O)OC[C@@H]32)OCO4)c([N+](=O)[O-])c1 | > 20 µM | 2 µM | 15% | 2.5 µM | 0.63 µM | > 100 µM | 1.7 µM | – | – | – | 740 µM | –
10 | COc1cc([C@@H]2c3cc4c(cc3[C@@H](Nc3cc([N+](=O)[O-])cc([N+](=O)[O-])c3)[C@H]3COC(=O)[C@H]23)OCO4)cc(OC)c1O | – | 26 µM | 20% | > 5 µM | 10 µM | > 100 µM | > 40 µM | – | – | – | 17500 µM | –
11 | COc1ccc([N+](=O)[O-])cc1N[C@@H]1c2cc3c(cc2[C@@H](c2cc(OC)c(O)c(OC)c2)[C@H]2C(=O)OC[C@@H]21)OCO3 | > 20 µM | 4.8 µM | 12% | 2.4 µM | 2.5 µM | > 100 µM | 2.25 µM | – | – | – | 1800 µM | –
12 | COc1cc([N+](=O)[O-])c(OC)cc1N[C@@H]1c2cc3c(cc2[C@@H](c2cc(OC)c(O)c(OC)c2)[C@H]2C(=O)OC[C@@H]21)OCO3 | – | > 50 µM | 4.4% | – | 45 µM | – | 21.5 µM | 37 µM | 20 µM | > 100 µM | – | –
